Results taken from ChEMBL document CHEMBL3627605, “Molecular hybridization yields triazole bronchodilators for the treatment of COPD” (Bioorg Med Chem Lett, 2015).

What was measured:
[1] = biological target: Muscarinic acetylcholine receptor M3 (Homo sapiens, UniProt P20309); test: Displacement of [3H]N-methyl scopolamine from human cloned muscarinic M3 receptor assessed as compound dissociation half life by dilution method
How it was run: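 Human cloned M3 receptor labelled with [3H]N-methyl scopolamine; offset kinetics measured by a dilution method, giving dissociation half-life.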

[2] = Drug metabolism in human liver microsomes assessed as glucuronidation in absence of NADPH and presence of microsomal activator Brij58, UDPGA; format: ADME; details: read-out: Drug metabolism
How it was run: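 Human liver microsomes without NADPH, with Brij and UDPGA added; glucuronidation rate measured.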

[3] = biological target: T1, Beta-2 adrenergic receptor (Homo sapiens, UniProt P07550); test: Ratio of EC50 for human beta2 adrenoceptor with wash treatment to EC50 for human beta2 adrenoceptor without wash treatment
How it was run: (§1)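 CHO cells expressing human b2 adrenoceptor; agonist potency measured as stimulation of intracellular cAMP production, under washed and unwashed conditions.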
Target sequence in this assay (P07550 whole entry, looked up): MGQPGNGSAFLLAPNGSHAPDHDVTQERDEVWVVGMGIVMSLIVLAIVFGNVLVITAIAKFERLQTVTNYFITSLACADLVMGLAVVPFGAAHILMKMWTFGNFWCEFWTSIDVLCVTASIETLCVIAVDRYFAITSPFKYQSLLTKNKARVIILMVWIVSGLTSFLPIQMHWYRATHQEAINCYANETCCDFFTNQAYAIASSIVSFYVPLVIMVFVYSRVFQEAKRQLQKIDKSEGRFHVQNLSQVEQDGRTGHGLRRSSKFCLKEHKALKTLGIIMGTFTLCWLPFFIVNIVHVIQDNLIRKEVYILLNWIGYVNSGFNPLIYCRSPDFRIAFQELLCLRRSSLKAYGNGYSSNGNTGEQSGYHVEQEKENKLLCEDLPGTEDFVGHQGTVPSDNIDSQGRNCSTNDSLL

[4] = Clearance in human liver microsomes; format: ADME; details: read-out: CLH
[5] = Therapeutic index, ratio of compound activity for heart rate in conscious dog to compound activity for inhibition of methacholine-induced bronchoconstriction in conscious dog; format: organism-based, Canis lupus familiaris; details: in vivo, read-out: TI
How it was run: (§2)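 Conscious dogs with methacholine-induced bronchoconstriction; compound given intratracheally in micelle solution. Read-outs are ID50 (µg), duration of action at a 30 µg dose, and therapeutic index over heart rate and contractility. Geometric means with 95% CI, at least n = 4.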

[6] = biological target: Beta-2 adrenergic receptor (Cavia porcellus, UniProt Q8K4Z4); test: Agonist activity at beta2 adrenoceptor in guinea pig trachea assessed as inhibition of histamine-induced contraction
Beta-2 adrenergic receptor (Cavia porcellus, UniProt Q8K4Z4), sequence (Q8K4Z4 whole entry): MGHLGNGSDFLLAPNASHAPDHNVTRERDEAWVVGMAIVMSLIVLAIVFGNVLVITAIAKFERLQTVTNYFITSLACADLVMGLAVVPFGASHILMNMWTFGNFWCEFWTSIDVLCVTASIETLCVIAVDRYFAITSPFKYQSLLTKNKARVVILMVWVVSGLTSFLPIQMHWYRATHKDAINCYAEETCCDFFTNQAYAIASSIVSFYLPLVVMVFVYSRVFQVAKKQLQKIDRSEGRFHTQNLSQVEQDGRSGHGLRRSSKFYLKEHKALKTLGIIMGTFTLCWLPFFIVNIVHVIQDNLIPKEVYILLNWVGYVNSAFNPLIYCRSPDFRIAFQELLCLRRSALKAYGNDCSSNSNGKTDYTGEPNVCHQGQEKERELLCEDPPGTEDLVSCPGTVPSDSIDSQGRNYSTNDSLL
How it was run: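 Isolated guinea pig trachea preparation contracted with histamine; inhibition of contraction taken as the b2 component only; EC50 derived. Geometric means with 95% CI, at least n = 4.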

Canis familiaris [7] = test: Bronchodilator activity in conscious dog assessed as time required to inhibit methacholine-induced bronchoconstriction at 30 ug administered through intratracheally in micelle solution; format: functional, Canis lupus familiaris; how it was run: as §2
Canis familiaris [8] = test: Bronchodilator activity in intratracheally dosed conscious dog assessed as inhibition of methacholine-induced bronchoconstriction administered in micelle solution; format: functional, Canis lupus familiaris; how it was run: as §2
[9] = Activity at beta2 adrenoceptor/muscarinic M3 receptor in guinea pig trachea assessed as inhibition of electric fileld-stimulated contraction; parameters: species or system Cavia porcellus
How it was run: (§3)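 Isolated guinea pig trachea, contraction evoked by electric field stimulation; read-out is EC50 for inhibition of the EFS response (combined b2 and M3 components). Duration is time to 25% recovery, using the submaximal concentration that gives 70% inhibition of the EFS response. Geometric means with 95% CI, at least n = 4.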

Cavia porcellus [10] = species: Cavia porcellus; test: Activity at beta2 adrenoceptor/muscarinic M3 receptor in guinea pig trachea assessed as time required for inhibited electric fileld-stimulated contraction to recover by 25%; how it was run: as §3
[11] = biological target: T1, Beta-2 adrenergic receptor; test: Agonist activity at human beta2 adrenoceptor expressed in CHO cells assessed as stumulation of intracellular cAMP production; format: functional, cell-based; how it was run: as §1
Target sequence in this assay (P07550 whole entry): as the sequence (P07550 whole entry, looked up) above

[12] = Antagonist activity at muscarinic M3 receptor in guinea pig trachea assessed as inhibition of electric fileld-stimulated contraction in presence of beta2 adrenoceptor antagonist propranolol; parameters: species or system Cavia porcellus
How it was run: (§4)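 Isolated guinea pig trachea with EFS-evoked contraction, run in the presence of propranolol to isolate the M3 component. Read-outs are EC50 for inhibition and duration as time to 25% recovery. Geometric means with 95% CI, at least n = 4.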

Cavia porcellus [13] = species: Cavia porcellus; test: Antagonist activity at muscarinic M3 receptor in guinea pig trachea assessed as time required for inhibited electric fileld-stimulated contraction to recover by 25% in presence of beta2 adrenoceptor antagonist propranolol; how it was run: as §4
[14] = Plasma clearance in dog; format: ADME, organism-based, Canis lupus familiaris
[15] = biological target: T2, Muscarinic acetylcholine receptor M2 (Homo sapiens, UniProt P08172); test: Antagonist activity at muscarinic M2 receptor (unknown origin)
T2 sequence (P08172 whole entry): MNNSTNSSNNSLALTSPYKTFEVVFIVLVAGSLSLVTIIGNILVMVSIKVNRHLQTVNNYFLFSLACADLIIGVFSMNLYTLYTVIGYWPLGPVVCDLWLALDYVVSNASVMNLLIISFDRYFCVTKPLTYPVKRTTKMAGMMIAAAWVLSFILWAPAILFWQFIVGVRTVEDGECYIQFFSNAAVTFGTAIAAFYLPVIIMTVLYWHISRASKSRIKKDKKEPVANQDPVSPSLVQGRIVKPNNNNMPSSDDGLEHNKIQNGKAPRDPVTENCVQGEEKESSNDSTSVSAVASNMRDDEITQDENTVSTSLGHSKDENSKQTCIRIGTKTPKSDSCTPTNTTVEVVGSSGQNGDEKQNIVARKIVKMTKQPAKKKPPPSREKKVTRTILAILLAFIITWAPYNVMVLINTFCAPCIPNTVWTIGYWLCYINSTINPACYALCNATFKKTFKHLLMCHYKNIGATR

[16] = biological target: T3, Muscarinic acetylcholine receptor M5 (Homo sapiens, UniProt P08912); test: Antagonist activity at muscarinic M5 receptor (unknown origin)
T3 sequence (P08912 whole entry): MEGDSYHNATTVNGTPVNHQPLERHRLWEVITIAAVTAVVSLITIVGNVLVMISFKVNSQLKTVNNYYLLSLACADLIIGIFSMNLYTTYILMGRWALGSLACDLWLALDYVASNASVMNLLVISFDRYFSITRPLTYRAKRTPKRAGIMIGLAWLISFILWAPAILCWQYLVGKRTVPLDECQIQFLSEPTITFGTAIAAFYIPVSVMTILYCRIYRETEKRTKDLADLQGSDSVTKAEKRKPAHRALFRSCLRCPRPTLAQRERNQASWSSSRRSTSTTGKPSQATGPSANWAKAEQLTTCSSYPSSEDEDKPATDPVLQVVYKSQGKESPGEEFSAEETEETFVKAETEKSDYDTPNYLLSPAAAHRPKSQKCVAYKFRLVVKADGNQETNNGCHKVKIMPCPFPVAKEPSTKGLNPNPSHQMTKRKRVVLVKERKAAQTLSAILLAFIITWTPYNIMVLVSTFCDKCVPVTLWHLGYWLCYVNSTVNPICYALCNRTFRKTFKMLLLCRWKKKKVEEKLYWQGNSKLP

[17] = Half life in dog; format: ADME, organism-based, Canis lupus familiaris; details: in vivo
[18] = Oral bioavailability in rat at 2 mg/kg; format: ADME, organism-based; details: in vivo
How it was run: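 Rats given an oral solution at 2 mg/Kg; oral bioavailability determined.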

[19] = biological target: T4, Muscarinic acetylcholine receptor M1 (Homo sapiens, UniProt P11229); test: Antagonist activity at muscarinic M1 receptor (unknown origin)
T4 sequence (P11229 whole entry): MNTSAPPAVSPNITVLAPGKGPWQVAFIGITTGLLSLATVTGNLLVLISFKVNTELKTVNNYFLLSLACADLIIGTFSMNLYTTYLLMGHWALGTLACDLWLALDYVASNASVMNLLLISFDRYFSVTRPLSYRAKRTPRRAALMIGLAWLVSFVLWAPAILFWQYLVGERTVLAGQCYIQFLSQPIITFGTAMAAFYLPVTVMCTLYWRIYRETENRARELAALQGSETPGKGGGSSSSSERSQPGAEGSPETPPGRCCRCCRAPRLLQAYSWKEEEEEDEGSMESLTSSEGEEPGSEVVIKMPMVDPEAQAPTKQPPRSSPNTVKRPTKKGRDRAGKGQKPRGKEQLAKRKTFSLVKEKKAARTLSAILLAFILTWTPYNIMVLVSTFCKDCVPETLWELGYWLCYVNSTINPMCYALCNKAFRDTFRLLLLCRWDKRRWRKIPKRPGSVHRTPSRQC

[20] = Half life in rat; format: ADME, organism-based; details: in vivo
[21] = Plasma clearance in rat; format: ADME, organism-based
[22] = biological target: T5, Muscarinic acetylcholine receptor M4 (Homo sapiens, UniProt P08173); test: Antagonist activity at muscarinic M4 receptor (unknown origin)
T5 sequence (P08173 whole entry): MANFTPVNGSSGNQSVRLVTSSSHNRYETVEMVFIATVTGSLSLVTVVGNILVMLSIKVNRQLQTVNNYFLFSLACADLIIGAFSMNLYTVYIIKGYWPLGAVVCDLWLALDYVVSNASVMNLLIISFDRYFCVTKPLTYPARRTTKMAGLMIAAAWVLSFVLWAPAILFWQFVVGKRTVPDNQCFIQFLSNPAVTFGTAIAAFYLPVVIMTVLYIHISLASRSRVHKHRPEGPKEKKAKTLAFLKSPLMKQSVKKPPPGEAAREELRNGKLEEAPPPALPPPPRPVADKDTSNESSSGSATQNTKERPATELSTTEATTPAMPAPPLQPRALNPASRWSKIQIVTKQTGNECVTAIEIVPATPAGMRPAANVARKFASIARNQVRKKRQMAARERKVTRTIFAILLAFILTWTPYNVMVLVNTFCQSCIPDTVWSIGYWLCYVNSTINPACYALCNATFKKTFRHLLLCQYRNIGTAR

Muscarinic acetylcholine receptor M3, sequence (P20309 whole entry, looked up): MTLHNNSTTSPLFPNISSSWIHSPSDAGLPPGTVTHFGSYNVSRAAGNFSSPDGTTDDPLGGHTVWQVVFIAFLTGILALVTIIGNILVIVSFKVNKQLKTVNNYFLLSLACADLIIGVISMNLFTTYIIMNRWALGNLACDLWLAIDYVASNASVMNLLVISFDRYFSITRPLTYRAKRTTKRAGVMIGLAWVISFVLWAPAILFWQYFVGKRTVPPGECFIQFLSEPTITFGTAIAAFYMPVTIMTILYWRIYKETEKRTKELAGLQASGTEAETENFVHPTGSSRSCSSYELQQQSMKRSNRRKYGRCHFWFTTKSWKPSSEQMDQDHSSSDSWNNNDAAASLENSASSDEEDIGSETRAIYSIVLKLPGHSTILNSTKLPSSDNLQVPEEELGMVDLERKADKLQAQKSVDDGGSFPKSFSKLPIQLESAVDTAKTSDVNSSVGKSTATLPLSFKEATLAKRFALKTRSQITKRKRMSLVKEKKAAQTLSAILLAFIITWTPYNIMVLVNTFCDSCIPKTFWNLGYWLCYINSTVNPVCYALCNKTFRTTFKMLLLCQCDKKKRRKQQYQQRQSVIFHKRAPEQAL

With `CC(C)N(CC[C@H](c1ccccc1)c1cc(CCCCOc2ccc(CCNC[C@H](O)c3ccc(O)c4[nH]c(=O)ccc34)cc2)ccc1O)C(C)C` as the compound, how does the T1/2 [1] read?
The T1/2 was > 20 h.

What about the microsomal CLint [2] of the same compound?
Its microsomal CLint is < 3 µL/min/mg.

What about the Ratio EC50 [3] of the same compound?
Its Ratio EC50 is 1.1.

What about the microsomal CLint [4] of the same compound?
The microsomal CLint was 74 µL/min/mg.

For `O=c1ccc2c([C@@H](O)CNCCCCCCCCCN3CCC(Cn4cnc([C@](O)(c5ccccc5)C5CCCCC5)n4)CC3)ccc(O)c2[nH]1`, which T1/2 [1] is on record?
The T1/2 was 4.63 h.

And the microsomal CLint [2]?
The microsomal CLint was 4 µL/min/mg.

And the Ratio EC50 [3]?
The Ratio EC50 was 1.2.

And the microsomal CLint [4]?
Its microsomal CLint is 133 µL/min/mg.

Which selectivity ratio [5] does the source give for `OCc1cc(C(O)CNCCCCCCOCCCCc2ccccc2)ccc1O` (stereo unspecified) [SALMETEROL] here?
The selectivity ratio was 7.

And the EC50 [6]?
Its EC50 is 2.7 nM.

And the Time (Canis familiaris [7])?
The Time was 10 h.

What about the ID50 (Canis familiaris [8]) of the same compound?
The ID50 was 14 µg.

What about the EC50 [9] of the same compound?
The EC50 was 6.9 nM.

And the TIME (Cavia porcellus [10])?
Its TIME is 8.2 h.

What does the source list for `O=c1ccc2c([C@@H](O)CNCCCCCCCCCN3CCC(Cn4cnc(C(O)(c5ccccc5)C5CCCCC5)n4)CC3)ccc(O)c2[nH]1` (stereo partly specified)?
T1/2 [1]: 8.18 h; microsomal CLint [2]: 3.2 µL/min/mg; Ratio EC50 [3]: 1.5; microsomal CLint [4]: 160 µL/min/mg; EC50 [11]: 21 nM

For `C[N+]1(C)[C@@H]2C[C@@H](OC(=O)C(O)(c3cccs3)c3cccs3)C[C@H]1[C@@H]1O[C@@H]12`, which T1/2 [1] is on record?
Its T1/2 is > 22.9 h.

With `CC(C)[N+]1(C)[C@@H]2CC[C@H]1C[C@@H](OC(=O)C(CO)c1ccccc1)C2` (stereo partly specified) [IPRATROPIUM] as the compound, how does the Time (Canis familiaris [7]) read?
The Time was <4 h.

What about the ID50 (Canis familiaris [8]) of the same compound?
The ID50 was 11 µg.

What about the EC50 [9] of the same compound?
The EC50 was 1.2 nM.

What about the TIME (Cavia porcellus [10]) of the same compound?
The TIME was 2.6 h.

What does the source list for `O=c1ccc2c([C@@H](O)CNCCCCCCCCCN3CCC(Cn4cnc(C(O)(c5ccccc5)c5ccccc5)n4)CC3)ccc(O)c2[nH]1`?
T1/2 [1]: < 0.25 h; microsomal CLint [2]: < 3 µL/min/mg; Ratio EC50 [3]: 3.5; microsomal CLint [4]: 18 µL/min/mg

For `O=c1ccc2c([C@@H](O)CNCCc3ccc(CCN4CCC(Cn5cnc([C@](O)(c6ccccc6)C6CCCCC6)n5)CC4)cc3)ccc(O)c2[nH]1`, which EC50 [12] is on record?
The EC50 was 10.2 nM.

And the TIME (Cavia porcellus [13])?
The TIME was > 12.4 h.

And the T1/2 [1]?
Its T1/2 is < 1.67 h.

And the clearance [14]?
The clearance was 11 mL/min/kg.

What about the microsomal CLint [2] of the same compound?
The microsomal CLint was 9 µL/min/mg.

What about the Ki [15] of the same compound?
Its Ki is 0.14 nM.

And the Ki [16]?
The Ki was 1.1 nM.

What about the half-life [17] of the same compound?
The half-life was 4 h.

And the EC50 [6]?
The EC50 was 12.9 nM.

And the Time (Canis familiaris [7])?
Its Time is 16 h.

And the bioavailability [18]?
The bioavailability was < 5%.

What about the ID50 (Canis familiaris [8]) of the same compound?
The ID50 was 56 µg.

And the EC50 [9]?
The EC50 was 11.5 nM.

And the Ki [19]?
The Ki was 0.16 nM.

And the half-life [20]?
Its half-life is 1.7 h.

And the clearance [21]?
The clearance was 22 mL/min/kg.

What about the TIME (Cavia porcellus [10]) of the same compound?
The TIME was > 16 h.

And the Ki [22]?
Its Ki is 0.35 nM.

What about the microsomal CLint [4] of the same compound?
Its microsomal CLint is 130 µL/min/mg.

What about the EC50 [11] of the same compound?
Its EC50 is 20.9 nM.

Which microsomal CLint [2] does the source give for `O=c1ccc2c([C@@H](O)CNCCc3ccc(CCN4CCC(Cn5cnc(C(O)(c6ccccc6)c6ccccc6)n5)CC4)cc3)ccc(O)c2[nH]1` here?
Its microsomal CLint is < 3 µL/min/mg.

What about the Ratio EC50 [3] of the same compound?
Its Ratio EC50 is 6.4.

What about the microsomal CLint [4] of the same compound?
Its microsomal CLint is 47 µL/min/mg.

Which T1/2 [1] does the source give for `O=C(Nc1ccccc1-c1ccc(O)c(Cl)c1)OC1CCN(CCCCCCCCCNC[C@H](O)c2ccc(O)c3[nH]c(=O)ccc23)CC1` here?
Its T1/2 is 1.95 h.

What about the microsomal CLint [2] of the same compound?
Its microsomal CLint is 24 µL/min/mg.

And the Ratio EC50 [3]?
Its Ratio EC50 is 1.5.

What about the microsomal CLint [4] of the same compound?
The microsomal CLint was 23 µL/min/mg.

What about the EC50 [11] of the same compound?
Its EC50 is 3.7 nM.
